Test results reported in the array DNA melting data of Ke et al. (doi:10.1101/2024.01.08.574731).

What was measured:
[1] = folding enthalpy; higher = less favourable; fluorescence melt of hairpins on a sequencing array, two-state fit; conditions: sodium 0.088 M
Procedure, shortened: (§1)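 Two-state fits, bootstrapped, provided melting temperature and folding enthalpy from Cy3 fluorescence normalised to pre-quench Cy3 and to control constructs. Library hairpins with annealed Cy3 and quencher oligos were imaged on a sequenced MiSeq flow cell in 50 mM Na-HEPES pH 8.0, 25 mM NaCl, at 2.5 °C intervals up to 60 °C. Four replicates were combined with inverse-variance weighting. A 9.35 °C upward shift was applied to fitted temperatures to match UV melts.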

[2] = melting temperature; fluorescence melt of hairpins on a sequencing array, two-state fit, raised by 9.35 °C to match UV melts; conditions: sodium 0.088 M
Procedure, shortened: as §1

Row | Sequence | folding enthalpy [1] | Tm [2]
1 | GTTTCTGGAAACAGAAGC (.(((((....))))).) | -26.3 kcal/mol | 39.5 °C
2 | GCTCAGCCGAAAGGCAGC (((..(((....)))))) | -13.1 kcal/mol | 41.1 °C
3 | GATCGAGCGTTCGATC ((((((....)))))) | -45.4 kcal/mol | 52.1 °C
4 | GATCTGGGGACAGATC ((((((....)))))) | -31.4 kcal/mol | 54.3 °C
5 | GGAGCCGCGAAAGCGTCC (((..(((....)))))) | -10.9 kcal/mol | 30.7 °C
6 | GATCGAGAGTTCGATC ((((((....)))))) | -36.7 kcal/mol | 50.5 °C
7 | GTAGCTCGAAAGAGGTAC (((.(((....))).))) | -38 kcal/mol | 56.7 °C
8 | GGGAGTTCGAAAGAACCC (((..(((....)))))) | -18.2 kcal/mol | 47.9 °C
9 | GTGGTAGGAAACTACCAC (((((((....))))))) | -54.9 kcal/mol | 61.2 °C
10 | GTCCCGGGAAACCGAGAC (((.(((....))).))) | -25.8 kcal/mol | 46.3 °C
11 | GATCCCAACCGGGATC ((((((....)))))) | -35.1 kcal/mol | 63.4 °C
12 | GGCGAATCGAAAGATGCC (((..(((....)))))) | -22.5 kcal/mol | 46.1 °C
13 | GATCTATGCTAGATC ((((((...)))))) | -23.4 kcal/mol | 40.4 °C
14 | GTCTTGCGAAAGCATGAC (((.(((....))).))) | -37.7 kcal/mol | 56.1 °C
15 | GATACCGAAAGGTTAATC ((((((....)))..))) | -11.1 kcal/mol | 25.3 °C
16 | GTCCCGCGAAAGCGCGAC (((.(((....))).))) | -21.4 kcal/mol | 49.5 °C
17 | GCGTCGGCGAAAGCCCGC (((..(((....)))))) | -17 kcal/mol | 58.7 °C
18 | GCCTTGGGAAACCAAAGC ((.((((....)))).)) | -18 kcal/mol | 37.6 °C
19 | GGCACGGGAAACCACGCC (((..((....))..))) | -28.8 kcal/mol | 46.2 °C
20 | GTCCGAGCGAAAGCTGAC (((..(((....)))))) | -14.5 kcal/mol | 37.2 °C
21 | GTCACAGCGAAAGCTGAC (((..(((....)))))) | -10.4 kcal/mol | 34.2 °C
22 | GATCGATACTCGATC ((((((...)))))) | -41.3 kcal/mol | 51.3 °C
23 | GATTGGGGAAACCTGATC (((..((....))..))) | -18.6 kcal/mol | 30.6 °C
24 | GCTTGGAAACAAGC (((((....))))) | -31 kcal/mol | 53.7 °C

Row | Sequence | folding enthalpy [1] | Tm [2]
25 | GATCTGATGTCAGATC ((((((....)))))) | -53.1 kcal/mol | 49.1 °C
26 | GACCTTCCGAAAGGAGTC (((..(((....)))))) | -11.8 kcal/mol | 26.4 °C
27 | GATTACGAAAGTAAATC ((((((....))).))) | -19.9 kcal/mol | 36 °C
28 | GGTGCTGGAAACAGCATC (.(((((....))))).) | -30.3 kcal/mol | 54.1 °C
29 | GATCAGTGGCCTGATC ((((((....)))))) | -36 kcal/mol | 50.6 °C
30 | GGCATTACGAAAGTAGCC (((..(((....)))))) | -21.8 kcal/mol | 43.1 °C
31 | GTCCACGAAAGTGGAGAC ((((((....)))..))) | -9.62 kcal/mol | 48.7 °C
32 | GCAGCCGAAAGGCCTGC ((((((....))).))) | -25.5 kcal/mol | 61.3 °C
33 | GTGATGGAAACATCAC ((((((....)))))) | -41.8 kcal/mol | 56.7 °C
34 | GCAGAATCGAAAGATTGC (((..(((....)))))) | -21.1 kcal/mol | 34.6 °C
35 | GGGCTCCGAAAGGACCCC (((.(((....))).))) | -20.5 kcal/mol | 53.9 °C
36 | GCGTACGAAAGTAGCGC ((((((....))).))) | -31.1 kcal/mol | 68.8 °C
37 | GTTGATCCGAAAGGAAAC (((..(((....)))))) | -20.8 kcal/mol | 27.6 °C
38 | GCGAATTCGAAAGAACGC (((..(((....)))))) | -20.4 kcal/mol | 40.5 °C
39 | GATCCGTAGTCGGATC ((((((....)))))) | -36 kcal/mol | 57 °C
40 | GGCTCCGAAAGGAGGGCC ((((((....)))..))) | -15.8 kcal/mol | 52.5 °C
41 | GTCCACGAAAGTGAGAC ((((((....))).))) | -23.8 kcal/mol | 52.2 °C
42 | GTACGAGGAAACTTGTAC ((((.((....)).)))) | -37.1 kcal/mol | 44 °C
43 | GGACTTGGAAACGAGTCC (((((.(....).))))) | -39.4 kcal/mol | 52.4 °C
44 | GAATGCGAAAGCAACTTC ((((((....)))..))) | -13 kcal/mol | 36 °C
45 | GGTAAGTCGAAAGACACC (((..(((....)))))) | -17.9 kcal/mol | 37.3 °C
46 | GCGGAACTCCGC ((((....)))) | -25.7 kcal/mol | 54.9 °C
47 | GATCAGCAAGCTGATC ((((((....)))))) | -33 kcal/mol | 58.7 °C
48 | GACGCCGGAAACGACGCC (.((.((....)).)).) | -21.7 kcal/mol | 39.7 °C

Row | Sequence | folding enthalpy [1] | Tm [2]
49 | GTGTCGGGAAACCGGCAC (((.(((....))).))) | -45.1 kcal/mol | 60.8 °C
50 | GTGTACGAAAGTATCCAC ((((((....)))..))) | -18.3 kcal/mol | 26.4 °C
51 | GCGGGCCCCGC ((((...)))) | -22.2 kcal/mol | 62.2 °C
52 | CGTCACGGAAACGTACG (((.(((....)))))) | -22.8 kcal/mol | 40 °C
53 | GGAAGCGAAAGCTTTTCC ((((((....)))..))) | -12.2 kcal/mol | 33.4 °C
54 | GAGGACGAAAGTCCACTC ((((((....)))..))) | -12.7 kcal/mol | 52.4 °C
55 | GCGAGGCGAAAGCCATGC ((..(((....)))..)) | -17.6 kcal/mol | 58.1 °C
56 | GGTAACCGAAAGGTACC (((.(((....)))))) | -19.4 kcal/mol | 51.1 °C
57 | GGAGTAGGAAACCACTCC (((((.(....).))))) | -28.3 kcal/mol | 42.6 °C
58 | GGAAACGCGAAAGCGTCC (((..(((....)))))) | -9.21 kcal/mol | 39.1 °C
59 | GCTTGAGGAAACTCAAAC (.(((((....))))).) | -13.8 kcal/mol | 30.6 °C
60 | GGATTCGAAAGAATCC ((((((....)))))) | -37.9 kcal/mol | 62.9 °C
61 | GATCGCTCCGGCGATC ((((((....)))))) | -39.2 kcal/mol | 68.4 °C
62 | GTAGACGAAAGTCCGTAC ((((((....)))..))) | -8.44 kcal/mol | 21 °C
63 | GGATTACCGAAAGGTTCC (((..(((....)))))) | -13.5 kcal/mol | 30.8 °C
64 | GCGACGCGAAAGCGAGGC ((..(((....)))..)) | -12.8 kcal/mol | 54.6 °C
65 | GTCAGCGAAAGCTCGAC ((((((....))).))) | -19.8 kcal/mol | 48 °C
66 | GCGTTGAAACGC ((((....)))) | -20.8 kcal/mol | 53.5 °C
67 | GGTAGTGAAAACTACC ((((((....)))))) | -33.4 kcal/mol | 58.5 °C
68 | GGCAACGGAAACGTCACC ((..(((....)))..)) | -13.9 kcal/mol | 26 °C
69 | GGATCAGGAAACTGGTTC (.(.(((....))).).) | -12.2 kcal/mol | 29.1 °C
70 | GGGGTTCGAAAGAATCCC (((.(((....))).))) | -43.8 kcal/mol | 58.6 °C
71 | GAGTACGAAAGTATACTC ((((((....)))..))) | -19.7 kcal/mol | 34.4 °C
72 | GTGTATCGAAAGATTCAC (((.(((....))).))) | -36.9 kcal/mol | 44.7 °C

Row | Sequence | folding enthalpy [1] | Tm [2]
73 | GCTCCCGGAAACGGAAGC (((.(((....))).))) | -28.6 kcal/mol | 50 °C
74 | GATCGCCCCAGCGATC ((((((....)))))) | -33.5 kcal/mol | 68.5 °C
75 | GCGTCACGACGC ((((....)))) | -31.7 kcal/mol | 58.6 °C
76 | GAGCTGGCGAAAGCCCTC (((..(((....)))))) | -5.81 kcal/mol | 36.6 °C
77 | CCTGTGAAAACAGG (((((....))))) | -17 kcal/mol | 51.6 °C
78 | GATCGCGAGGGCGATC ((((((....)))))) | -38 kcal/mol | 68 °C
79 | GGTCCTCGAAAGAGTACC (((.(((....))).))) | -31.1 kcal/mol | 43.4 °C
80 | GTCCACCCGAAAGGGGAC (((..(((....)))))) | -18.5 kcal/mol | 47 °C
81 | GGGAGTACGAAAGTACCC (((..(((....)))))) | -13.1 kcal/mol | 51.3 °C
82 | GATCGGAGCACCGATC ((((((....)))))) | -34.3 kcal/mol | 57.4 °C
83 | GATCGCTCCCGCGATC ((((((....)))))) | -34.3 kcal/mol | 67.8 °C
84 | GATCATAGAGATGATC ((((((....)))))) | -30.1 kcal/mol | 44.5 °C
85 | GCTGACGAAAGTCAGAGC ((((((....)))..))) | -13.4 kcal/mol | 55.8 °C
86 | GCAGAGCGAAAGCTAGGC ((..(((....)))..)) | -16.4 kcal/mol | 50.7 °C
87 | GAGGGCGGAAACGCTCTC (((.(((....))).))) | -31.9 kcal/mol | 57.2 °C
88 | GCACTGCGAAAGCTGCGC ((.(.((....)).).)) | -22.5 kcal/mol | 57.1 °C
89 | GATCTATCACTAGATC ((((((....)))))) | -31.9 kcal/mol | 38.6 °C
90 | GCCCCGCGAAAGCCTGGC (((..((....))..))) | -17 kcal/mol | 39.5 °C
91 | GATCGGTAGCCCGATC ((((((....)))))) | -30.1 kcal/mol | 56.3 °C
92 | GCGAATGGAAACATTTGC ((.((((....)))).)) | -33.6 kcal/mol | 49.5 °C
93 | GATCACGCTGGTGATC ((((((....)))))) | -42.5 kcal/mol | 58.2 °C
